In ChEMBL document CHEMBL4038266, “Griseofulvin Derivative and Indole Alkaloids from Penicillium griseofulvum CPCC 400528” (J Nat Prod, 2017):

Tests used:
Escherichia coli = test: Antibacterial activity against Escherichia coli after 18 hrs by broth microdilution method; format: functional
Procedure, shortened: (§1)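 Broth microdilution per CLSI, using ATCC standard strains. Final compound concentrations ran from 0.125 to 256 μg/mL. Plates were incubated at 37 °C for 18 h. MIC was taken as the lowest concentration preventing visible bacterial growth. Levofloxacin served as the positive control.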

Staphylococcus aureus = test: Antibacterial activity against Staphylococcus aureus after 18 hrs by broth microdilution method; format: functional; procedure, shortened: as §1
[1] = test system: Human immunodeficiency virus 1; test: Antiviral activity against VSV pseudotyped HIV1 infected in SupT1 cells after 48 hrs by luciferase reporter gene assay; format: functional, cell-based; conditions: Human immunodeficiency virus 1, SUP-T1, 48 h
Procedure, shortened: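 VSV-G pseudotyped HIV-1 produced by cotransfecting 293T cells (2 × 10^5/mL) with 0.6 μg pNL-Luc-E and 0.4 μg pHIT/G. Supernatant harvested after 48 h, 0.45 μm filtered, and capsid quantified by p24 antigen-capture ELISA. SupT1 cells infected at MOI 1 with or without compound, 37 °C, 48 h. Inhibition read by firefly luciferase. Efavirenz positive control.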

Cc1cc(=O)n2c(n1)-c1c(cc3cccc4c3c1C(=O)N4C)C2(C)C
MIC (Escherichia coli): > 64 µg/mL
MIC (Staphylococcus aureus): > 64 µg/mL
IC50 [1]: 77.9 µM

CC(=O)[C@@]1(O)C(=O)N2C(C)(C)[C@@H]3Cc4cccc5c4[C@@]4(O[C@@]1(O)[C@@]2(O)[C@H]34)C(=O)N5
MIC (Escherichia coli): > 64 µg/mL
MIC (Staphylococcus aureus): > 64 µg/mL
IC50 [1]: 70.1 µM

Cc1cc(=O)n2c(n1)-c1c(cc3cccc4c3c1C(=O)N4)C2(C)C
MIC (Escherichia coli): > 64 µg/mL
MIC (Staphylococcus aureus): > 64 µg/mL
IC50 [1]: 20.5 µM

COc1cc(O)c2c(=O)c3c(C)cc(O)cc3oc2c1
MIC (Escherichia coli): > 64 µg/mL
MIC (Staphylococcus aureus): > 64 µg/mL
IC50 [1]: 79.4 µM

CN1C(=O)c2c3c(cc4cccc1c24)C(C)(C)NC3=O
MIC (Escherichia coli): > 64 µg/mL
MIC (Staphylococcus aureus): > 64 µg/mL
IC50 [1]: 12.6 µM

COC1=CC(=O)C[C@@H](C)[C@]12Oc1cc(OC)cc(OC)c1C2=O
MIC (Escherichia coli): > 64 µg/mL
MIC (Staphylococcus aureus): > 64 µg/mL
IC50 [1]: 89.7 µM

COc1cc(OC)c2c(c1Cl)O[C@@]1(C(=O)C=C(NCCC(C)C)C[C@H]1C)C2=O
MIC (Escherichia coli): > 64 µg/mL
MIC (Staphylococcus aureus): > 64 µg/mL
IC50 [1]: 33.2 µM

COc1ccc2c3c1C(=O)CC(C)(C)N3C(=O)[C@]21C[C@]2([N+](=O)[O-])CN3CCC[C@H]3C[C@@H]2C1(C)C
MIC (Escherichia coli): > 64 µg/mL
MIC (Staphylococcus aureus): > 64 µg/mL
IC50 [1]: 57.7 µM

COC1=CC(=O)C[C@@H](C)[C@]12Oc1c(Cl)c(OC)cc(OC)c1C2=O [GRISEOFULVIN]
MIC (Escherichia coli): > 64 µg/mL
MIC (Staphylococcus aureus): > 64 µg/mL
IC50 [1]: 87.1 µM
